In ChEMBL document CHEMBL1629686, “Substrate selectivity and a novel role in inhibitor discrimination by residue 237 in the KPC-2 beta-lactamase” (Antimicrob Agents Chemother, 2010):

Key:
Klebsiella pneumoniae [1] = test: Selectivity index, Ratio of Kcat/Km for Klebsiella pneumoniae 1534 beta-lactamase KPC-2 T237S mutant to ratio of Kcat/Km for Klebsiella pneumoniae 1534 beta-lactamase KPC-2 by spectrophotometric analysis
How it was run: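 Kinetics used purified enzymes in 10 mM PBS, pH 7.4, room temperature, with 10 nM enzyme and substrate in excess. Km and Vmax came from a Michaelis-Menten fit. kcat/Km of the variant was compared with wild type as ΔΔG = −RT ln of the kcat/Km ratio.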

Klebsiella pneumoniae [2] = test: Ratio of Kcat/Km for Klebsiella pneumoniae 1534 beta-lactamase KPC-2 T237A mutant by spectrophotometric analysis
How it was run: (§1)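 Purified KPC-2 variant enzymes (periplasmic lysate from E. coli, preparative isoelectric focusing). Hydrolysis followed by diode-array spectrophotometry in 10 mM PBS, pH 7.4, room temperature. Enzyme at 10 nM with substrate in molar excess for pseudo-first-order conditions. Vmax and Km came from a nonlinear least-squares Michaelis-Menten fit.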

Klebsiella pneumoniae [3] = test: Activity of Klebsiella pneumoniae 1534 beta-lactamase KPC-2 T237E mutant by spectrophotometric analysis; how it was run: as §1
Klebsiella pneumoniae [4] = test: Activity of Klebsiella pneumoniae 1534 beta-lactamase KPC-2 T237A mutant by spectrophotometric analysis; how it was run: as §1
Klebsiella pneumoniae [5] = test: Ratio of Kcat/Km for Klebsiella pneumoniae 1534 beta-lactamase KPC-2 T237E mutant by spectrophotometric analysis; how it was run: as §1
Klebsiella pneumoniae [6] = test: Ratio of Kcat/Km for Klebsiella pneumoniae 1534 beta-lactamase KPC-2 T237S mutant by spectrophotometric analysis; how it was run: as §1
Klebsiella pneumoniae [7] = test: Activity of Klebsiella pneumoniae 1534 beta-lactamase KPC-2 T237S mutant by spectrophotometric analysis; how it was run: as §1

Work on O=C(Cc1cccs1)N[C@@H]1C(=O)N2C(C(=O)O)=C(/C=C/c3ccc([N+](=O)[O-])cc3[N+](=O)[O-])CS[C@H]12 yielded a fold change (FC) (Klebsiella pneumoniae [1]) of 2.7, a kcat/Km (Klebsiella pneumoniae [2]) of 13 µM⁻¹ s⁻¹ and a Km (Klebsiella pneumoniae [3]) of 167 µM. It also gave a kcat (Klebsiella pneumoniae [3]) of 92 s⁻¹, a Km (Klebsiella pneumoniae [4]) of 15 µM and a kcat (Klebsiella pneumoniae [4]) of 191 s⁻¹. It also gave a kcat/Km (Klebsiella pneumoniae [5]) of 0.6 µM⁻¹ s⁻¹, a kcat/Km (Klebsiella pneumoniae [6]) of 10 µM⁻¹ s⁻¹ and a Km (Klebsiella pneumoniae [7]) of 5 µM. It also gave a kcat (Klebsiella pneumoniae [7]) of 50 s⁻¹.
